{"data": "Measured values gathered from unrelated publications", "RET": "Proto-oncogene tyrosine-protein kinase receptor Ret (RET, Homo sapiens, UniProt P07949)", "RET V804L": "Proto-oncogene tyrosine-protein kinase receptor Ret (RET, Homo sapiens, UniProt P07949, V804L)", "RET V804M": "Proto-oncogene tyrosine-protein kinase receptor Ret (RET, Homo sapiens, UniProt P07949, V804M)", "RET M918T": "Proto-oncogene tyrosine-protein kinase receptor Ret (RET, Homo sapiens, UniProt P07949, M918T)"}
{"SMILES": "COc1ccc(NC(=O)Nc2cc(C)c3nc(NC(=O)c4ccccc4)sc3c2)c(OC)c1", "target": "RET", "effect on": "enzyme activity", "mode": "inhibitor", "technique": "radiometric", "tested at": "0.1 µM", "measurement": "remaining activity", "value": "133%"}
{"SMILES": "Cc1ccc(C(=O)NCc2ccsc2)cc1C#Cc1cn(C(C)C)c2ncnc(N)c12", "target": "RET", "effect on": "enzyme activity", "mode": "inhibitor", "tested at": "1 µM", "measurement": "activity vs control", "value": "4%"}
{"SMILES": "COc1cc2ncnc(Nc3ccc(Oc4ccccc4)cc3C)c2cc1OC", "target": "RET V804L", "effect on": "enzyme activity", "mode": "inhibitor", "tested at": "1 µM", "measurement": "inhibition", "value": "3%"}
{"SMILES": "CCS(=O)(=O)c1cc2cc(C[C@](O)(CC(C)(C)c3ccc(F)cc3C(N)=O)C(F)(F)F)[nH]c2cn1", "target": "RET V804L", "effect on": "cell-free assay", "technique": "competition with immobilised ligand", "tested at": "1 µM", "measurement": "remaining binding", "value": "100%"}
{"SMILES": "COc1ccc(COc2ccc(Cc3cnc(N)nc3N)cc2OC)cc1", "target": "RET", "effect on": "cell-free assay", "tested at": "0.5 µM", "measurement": "remaining signal", "value": "108%"}
{"SMILES": "COc1ccc2c(c1)O[C@H](c1ccc(OC)c(OC)c1)C[C@@H]2NC(=O)C1(c2ccc3c(c2)OC(F)(F)O3)CC1", "target": "RET V804M", "effect on": "cell-free assay", "technique": "competition with immobilised ligand", "tested at": "1 µM", "measurement": "remaining binding", "value": "100%"}
{"SMILES": "CN(CCCC(F)(F)F)c1nccc(-c2cnn3ncccc23)n1", "target": "RET V804M", "effect on": "binding", "tested at": "1 µM", "measurement": "remaining binding", "value": "100%"}
{"SMILES": "COc1ccc(CN2C3CC2CN(c2ccc(-c4cc(OCC(C)(C)O)cn5ncc(C#N)c45)cn2)C3)cn1", "target": "Proto-oncogene tyrosine-protein kinase receptor Ret (RET, Homo sapiens, UniProt P07949, L760A)", "effect on": "thermal stability", "technique": "DSF", "tested at": "10 µM", "measurement": "ΔTm", "value": "8.7 °C"}
{"SMILES": "Cc1cccc(NC(=O)CNC(=O)c2ccccc2NS(=O)(=O)c2ccc3[nH]c(=O)[nH]c3c2)c1C", "target": "RET", "effect on": "enzyme activity", "mode": "inhibitor", "technique": "radiometric", "tested at": "10 µM", "measurement": "remaining activity", "value": "85.9%"}
{"SMILES": "O=C(NS(=O)(=O)c1ccc(NCC2CCOCC2)c([N+](=O)[O-])c1)c1ccc(N2CCN(Cc3ccc(C(F)(F)F)cc3-c3ccc(Cl)cc3)CC2)cc1Oc1cnc2[nH]ccc2c1", "target": "RET V804M", "effect on": "cell-free assay", "technique": "competition with immobilised ligand", "tested at": "1 µM", "measurement": "remaining binding", "value": "100%"}
{"SMILES": "CCCOc1ccc(OC)c(F)c1C(=O)c1ccc(C(=O)N[C@@H]2CNC[C@H]2NC(=O)c2ccc3[nH]ncc3c2)cc1", "target": "RET", "effect on": "enzyme activity", "mode": "inhibitor", "tested at": "0.5 µM", "measurement": "remaining activity", "value": "54%"}
{"SMILES": "CN(C)c1ncc(F)c(-c2cnn3ncccc23)n1", "target": "RET M918T", "effect on": "binding", "tested at": "1 µM", "measurement": "remaining binding", "value": "96%"}
{"SMILES": "COc1cc(-c2cc(-c3ccc(N4CCNCC4)cc3)cnc2N)cc(OC)c1OC", "target": "RET V804L", "effect on": "enzyme activity", "mode": "inhibitor", "tested at": "1 µM", "measurement": "inhibition", "value": "5%"}
{"SMILES": "O=C(Nc1cccnn1)N1CCC(=Cc2cccc(Oc3ccc(C(F)(F)F)cn3)c2)CC1", "target": "RET V804M", "effect on": "cell-free assay", "technique": "competition with immobilised ligand", "tested at": "1 µM", "measurement": "remaining binding", "value": "100%"}
{"SMILES": "CN(c1nccc(-c2cnn3ncccc23)n1)C1CC1", "target": "RET V804M", "effect on": "binding", "tested at": "1 µM", "measurement": "remaining binding", "value": "100%"}
{"SMILES": "Nc1nc(SCC(=O)Nc2ccc3c(c2)OCO3)[nH]c(=O)c1NC(=O)c1ccc(F)c(F)c1", "target": "RET", "effect on": "enzyme activity", "mode": "inhibitor", "technique": "radiometric", "tested at": "0.1 µM", "measurement": "remaining activity", "value": "109%"}
{"SMILES": "CS(=O)(=O)N1CCCC(NC(=O)[C@H](CCC2CCCCC2)NC(=O)c2ccc(CNc3ncnc4c3nnn4-c3ccccc3)cc2)C1 (stereo partly drawn)", "target": "RET M918T", "effect on": "cell-free assay", "technique": "competition with immobilised ligand", "tested at": "0.1 µM", "measurement": "remaining binding", "value": "93%"}
{"SMILES": "Nc1ncnc2occ(-c3ccc(NC(=O)Nc4cc(C(F)(F)F)ccc4F)cc3)c12", "target": "RET M918T", "effect on": "cell-free assay", "tested at": "20 µM", "measurement": "remaining signal", "value": "0%"}
{"SMILES": "Cc1cc(NC(=O)c2cccc3cc(-c4cccc5[nH]nc(N)c45)ccc23)ccc1F", "target": "RET V804L", "effect on": "enzyme activity", "mode": "inhibitor", "tested at": "0.1 µM", "measurement": "activity vs control", "value": "116%"}
{"SMILES": "CC(=O)OCc1cnc(C)c2oc(=Nc3ccc(F)cc3)c(C(=O)Nc3ccc4c(c3)OCO4)cc12", "target": "RET", "effect on": "enzyme activity", "mode": "inhibitor", "technique": "radiometric", "tested at": "0.1 µM", "measurement": "remaining activity", "value": "121%"}
{"SMILES": "N[C@H]1CCN(c2nccc(-c3cnn4ncccc34)n2)C1", "target": "RET V804L", "effect on": "binding", "tested at": "1 µM", "measurement": "remaining binding", "value": "93%"}
{"SMILES": "CNC(=O)c1cc(Oc2ccc(NC(=O)Nc3ccc(Cl)c(C(F)(F)F)c3)cc2)ccn1", "target": "RET", "effect on": "cell-free assay", "tested at": "0.5 µM", "measurement": "remaining signal", "value": "1.78%"}
{"SMILES": "CCOC(=O)N1CCN(c2nc(Nc3ccc(C)cc3)c3nn[nH]c3n2)CC1", "target": "RET", "effect on": "enzyme activity", "mode": "inhibitor", "technique": "radiometric", "tested at": "0.1 µM", "measurement": "remaining activity", "value": "128%"}
{"SMILES": "CC/C(=N\\NC(=O)NCc1cccc(O)c1)c1ccc(O)c(C)c1O", "target": "Proto-oncogene tyrosine-protein kinase receptor Ret (RET, Homo sapiens, UniProt P07949, S891A)", "effect on": "enzyme activity", "mode": "inhibitor", "tested at": "0.1 µM", "measurement": "inhibition", "value": "6.2%"}
{"SMILES": "O=C1Nc2ccc(Cl)cc2C1=Cc1cc(Cl)c(O)c(Cl)c1", "target": "RET", "effect on": "cell-free assay", "tested at": "0.5 µM", "measurement": "remaining signal", "value": "80.4%"}
{"SMILES": "CC(=O)c1cccc(NC(=O)Cc2csc(NC(=O)Nc3cccc(Cl)c3)n2)c1", "target": "RET", "effect on": "enzyme activity", "mode": "inhibitor", "technique": "radiometric", "tested at": "10 µM", "measurement": "remaining activity", "value": "92.6%"}
{"SMILES": "C[C@@H]1CCN(c2nccc(-c3cnn4ncccc34)n2)C1", "target": "RET M918T", "effect on": "binding", "tested at": "1 µM", "measurement": "remaining binding", "value": "100%"}
{"SMILES": "Cc1c(NC(=O)c2cc(C(N)=O)nc3cc(F)ccc23)c(C(F)(F)F)nn1Cc1ccc(C(C)(C)C)cc1", "target": "RET V804M", "effect on": "cell-free assay", "technique": "competition with immobilised ligand", "tested at": "1 µM", "measurement": "remaining binding", "value": "100%"}
{"SMILES": "CC(=O)Nc1cccc2c1CCN(C(=O)CCNC(=O)c1ccsc1)C2", "target": "RET", "effect on": "enzyme activity", "mode": "inhibitor", "technique": "radiometric", "tested at": "10 µM", "measurement": "remaining activity", "value": "90.8%"}
{"SMILES": "c1cnn2ncc(-c3ccnc(N4CCC45COC5)n3)c2c1", "target": "RET M918T", "effect on": "binding", "tested at": "1 µM", "measurement": "remaining binding", "value": "97%"}
{"SMILES": "CO[C@]1(C(=O)N[C@@H](C)c2ccc(-n3cc(F)cn3)nc2)CC[C@H](c2nc(C)cc(Nc3cc(C)[nH]n3)n2)CC1", "target": "RET V804M", "effect on": "thermal stability", "technique": "DSF", "tested at": "10 µM", "measurement": "ΔTm", "value": "8.7 °C"}
{"SMILES": "COCCOc1nc(-c2ccc(Cl)nc2)nc2c1CN(C(=O)c1ncn3ccccc13)CC2", "target": "RET V804M", "effect on": "cell-free assay", "technique": "competition with immobilised ligand", "tested at": "0.1 µM", "measurement": "remaining binding", "value": "89%"}
{"SMILES": "Cc1cnn2ncc(-c3ccnc(N(C)C)n3)c2c1", "target": "RET V804M", "effect on": "binding", "tested at": "1 µM", "measurement": "remaining binding", "value": "100%"}
{"SMILES": "O=c1nc(-c2ccccn2)sc2ccccc12", "target": "RET V804M", "effect on": "binding", "technique": "competition with immobilised ligand", "tested at": "1 µM", "measurement": "remaining binding", "value": "100%"}
{"SMILES": "COC(=O)c1cccc(NC(=O)Nc2cc(C)c3nc(NC(=O)c4ccccc4)sc3c2)c1", "target": "RET", "effect on": "enzyme activity", "mode": "inhibitor", "technique": "radiometric", "tested at": "0.1 µM", "measurement": "remaining activity", "value": "109%"}
{"SMILES": "Cc1ccc(Nc2nccc(N(C)c3ccc4c(C)n(C)nc4c3)n2)cc1S(N)(=O)=O", "target": "RET", "effect on": "cell-free assay", "tested at": "0.5 µM", "measurement": "remaining signal", "value": "25.7%"}
